From PubChem BioAssay
Mdm2 MdmX PPI – disrupts the human Mdm2-MdmX interaction | inhibition, % at 8 µM | SaOS-2 split-luciferase Mdm2/MdmX complementation, luminescence | O15151+Q00987 | actives 3% (n = 330,000);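 active = inhibition of at least 50% at 8 µM in the primary screen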
Target sequence (O15151 whole entry, looked up): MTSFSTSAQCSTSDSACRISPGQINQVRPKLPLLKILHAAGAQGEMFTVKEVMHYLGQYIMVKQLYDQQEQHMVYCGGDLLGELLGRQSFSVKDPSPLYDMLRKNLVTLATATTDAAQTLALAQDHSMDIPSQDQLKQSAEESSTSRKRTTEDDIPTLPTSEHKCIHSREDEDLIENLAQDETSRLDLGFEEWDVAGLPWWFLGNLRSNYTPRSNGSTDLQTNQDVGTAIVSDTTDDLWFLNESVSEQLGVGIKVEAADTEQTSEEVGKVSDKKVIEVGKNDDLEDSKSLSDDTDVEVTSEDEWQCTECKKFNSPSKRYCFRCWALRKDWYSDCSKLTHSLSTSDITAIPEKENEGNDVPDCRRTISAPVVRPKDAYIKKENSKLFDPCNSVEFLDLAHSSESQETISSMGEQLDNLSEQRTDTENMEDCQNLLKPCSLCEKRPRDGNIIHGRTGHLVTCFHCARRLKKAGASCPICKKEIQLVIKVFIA
Target sequence (Q00987 whole entry, looked up): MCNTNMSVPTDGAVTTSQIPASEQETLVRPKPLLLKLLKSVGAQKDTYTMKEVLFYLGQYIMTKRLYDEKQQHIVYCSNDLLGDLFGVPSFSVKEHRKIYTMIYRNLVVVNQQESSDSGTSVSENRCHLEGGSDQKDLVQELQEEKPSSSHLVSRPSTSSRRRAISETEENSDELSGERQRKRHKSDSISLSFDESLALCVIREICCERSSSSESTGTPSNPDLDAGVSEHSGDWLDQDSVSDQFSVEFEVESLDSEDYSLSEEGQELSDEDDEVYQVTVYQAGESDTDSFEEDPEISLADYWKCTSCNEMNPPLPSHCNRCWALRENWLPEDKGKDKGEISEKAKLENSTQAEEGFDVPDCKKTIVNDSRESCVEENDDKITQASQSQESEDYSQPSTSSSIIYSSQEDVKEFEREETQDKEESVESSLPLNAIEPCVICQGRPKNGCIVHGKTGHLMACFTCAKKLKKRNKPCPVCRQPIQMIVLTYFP
CSC inhib – blocks cancer stem cells; cancer stem cell-like cells viability, luminescence; inhibition, % at 7.5 µM; actives 1.1% (n = 300,000); AID 2717; in the data active = inhibition above about 75%; inconclusive = no clear call, values can overlap the other calls; tested in HMLE shEcad cells
Beta apoptosis – beta cell apoptosis inhibition | INS-1E cytokine-induced death, ATP luminescence, 48 h; percent of positive-control rescue, neutral wells zero | protection from apoptosis, % (concentration not given with the values) | actives 0.8% (n = 300,000);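 active = Every replicate reaches about 75%, or at least half do and their mean reaches it too, limit read from the data; inconclusive = At least half of replicates reach the limit but their mean does not; inactive = Under half of replicates reach the limit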;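 note: 0% = cytokine-treated negative control wells and 100% = positive control rescue; higher means more ATP so stronger rescue from cytokine killing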
T cruzi repl – blocks replication of Trypanosoma cruzi. AID 1885. T. cruzi beta-gal in NIH3T3, luminescence, 90 h. inhibition, % (concentration not given with the values). actives 1.4% (n = 300,000);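 active = mean inhibition across valid replicates above about 55%, limit read from the data; inconclusive = mean below that limit but half or more replicates reach it; inactive = mean below it, under half of replicates reach it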;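 note: signal also drops with host cell toxicity which is not excluded here; 0% = plate median of DMSO wells and 100% = zero luminescence signal; higher percent means less beta-gal luminescence so fewer parasites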
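Incubation – ≥90 h infection period, 3 h prior cell attachment · System – NIH/3T3 fibroblasts plus reporter T. cruzi · Doses – compound pinned at 50 nL/well, DMSO · Read-out basis – percent inhibition of parasite-derived β-gal signal · Signal – luminescent β-galactosidase signal after 60 min lysis · Also added – 5000 T. cruzi trypomastigotes/well · Medium – Low-serum DMEM with 2% FBS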
SKKanGAS inh – blocks kanamycin growth of S. pyogenes SKKanGAS strain | BacTiter-Glo, 6 h | actives 1.3% (n = 300,000) | inhibition, % at 7.5 µM;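 active = mean replicate score, as percent of positive control median, at least 50; inconclusive = mean below 50 but one replicate at or above 50; inactive = mean and every replicate below 50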;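 note: strain carries kanamycin resistance gene driven by streptokinase promoter and grows in 40 µg/ml kanamycin; loss of luminescence reflects streptokinase promoter inhibition or plain growth inhibition; 0% = median of DMSO wells and 100% = positive control at its reference dose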
Calb FLC – C. albicans growth modulation with fluconazole. C. albicans CaCi-2 (fluconazole-resistant clinical isolate) + fluconazole, Alamar Blue growth, 48 h. growth inhibition, % (no concentration beside the values). actives 0.57% (n = 300,000). AID 1979;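 active = growth inhibition above about 58% in most replicates, limit read from the data, passing the limit was not always enough; inconclusive = exactly half the replicates above a set limit; inactive = most replicates below a set limit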;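 note: all wells also contain fluconazole at 8 µg/ml as a sub-toxic cotreatment; 0% = median of DMSO wells and 100% = median of geldanamycin control wells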
Mdm2 MdmX conf – human Mdm2/MdmX binding inhibition, confirmed; shares compounds with Mdm2 MdmX PPI; luminescent assay; inhibition, % at 8 µM; actives 55% (n = 10,000); AID 489028; in the data active = inhibition above about 40%
Full FLuc ctr – inhibits full-length luciferase, flagging false Mdm2/MdmX hits | inhibition, % at 8 µM | AID 504607 | actives 77% (n = 6,200) | shares compounds with Mdm2 MdmX PPI | SaOS-2 full-length luciferase counterscreen, luminescence;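 active = mean inhibition at 8 µM reaching about 37%, which flags the compound as non-specific, limit read from the data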;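 note: p53-null SaOS-2 cells with luciferase driven by a doxycycline-inducible promoter; compound on cells about two nights before reading with doxycycline added after day one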
* hit, by the source's call; ? = inconclusive; · = no result shown; + = active, no number. In the library only some 5.7% were active in any assay of this set; here they are far more common.

SMILES	Mdm2 MdmX PPI	CSC inhib	Beta apoptosis	T cruzi repl	SKKanGAS inh	Calb FLC	Mdm2 MdmX conf	Full FLuc ctr
COc1ccc(C)cc1NS(=O)(=O)c1ccc(NC(=O)CN(c2cc([N+](=O)[O-])ccc2C)S(C)(=O)=O)cc1	70.3*	92.7*	112.0*	50.0	20.3	10.5	63.3*	51.0*
CC[C@H](C)[C@H](NC(N)=O)C(=O)NCCc1ccc(Cl)cc1Cl	-2.0	-5.0	·	-12.0	4.8	7.1	·	·
CCOc1cccc2sc(NC(=O)CCS(=O)(=O)c3ccccc3)nc12	70.5*	-5.3	-15.1	-14.4	35.4	62.2	66.2*	35.4
CCOc1ccc(N2C(=O)/C(=C/c3ccccc3)N=C2SC)cc1	-17.8	17.9	0.4	13.2	-6.7	6.9	·	·
CCn1c(CCC(=O)N(C)CC(=O)Nc2cccc(F)c2)nc2cc(S(=O)(=O)N(C)C)ccc21	14.8	0.8	9.4	-2.2	-4.5	5.1	·	·
Cc1ccc(NC(=O)CSc2nc3ccc(Nc4nc(N5CCOCC5)nc(N5CCOCC5)n4)cc3s2)cc1	94.9*	55.9	41.0	·	·	-12.2	41.2*	26.2
CN(C)CCCN1c2ccccc2Sc2ccc(C(F)(F)F)cc21	12.7	9.4	-0.8	27.8	-0.6	-11.7	·	·
COc1cc(NC(=O)C2=C(N3CCOCC3)/C(=C\c3ccc(N(C)C)cc3)CCC2)cc(OC)c1OC	59.9*	87.1*	17.1	-22.4	5.8	-0.7	47.4*	86.8*
C#CC[N+](C)(C)CCCCCCCCCCCC	84.3*	50.2	101.4*	50.3	25.5	78.8*	80.4*	36.6*
O=C(CSc1nc2ccc(NC(=O)CSc3nnnn3Cc3ccccc3)cc2s1)Nc1ccccc1	50.2*	-9.9	·	-2.7	4.5	-7.2	14.7	·
CCOC(=O)[C@H]1[C@H]2COc3ccccc3[C@@H]2N2C(=O)[C@@H](CO)NC(=O)[C@@]12C	2.2	-13.7	-3.7	·	·	·	·	·
CCN1CCN(C(=O)c2cc(COc3ccc4ncccc4c3)on2)CC1	-6.2	6.6	45.2	5.9	-1.3	0.7	·	·
O=C(O)[C@H]1CCCC[C@H]1C(=O)Nc1ccc(Nc2ccccc2)cc1	-15.2	-8.1	-4.8	-4.0	-2.5	-0.6	·	·
CC(C)(C)OC(=O)NCc1ccc(NC(=O)c2nc[nH]c2C(=O)N[C@@H](Cc2ccccc2)C(=O)OCc2ccccc2)cc1	59.8*	-24.8	-1.2	-7.9	21.2	15.1	16.2	·
Cc1ccccc1OCC(=O)Nc1ccccc1N1CCOCC1	50.3*	16.7	1.6	6.4	-1.0	-3.3	8.3	·
COc1ccc2c(c1)-c1c(ssc1=S)C(C)(C)N2C(=O)CSC1=NCCS1	64.0*	13.6	-3.0	32.3	-0.1	15.9	33.0	·
O=C(CNC(=O)c1ccc2c(c1)OCO2)N/N=C/c1cc(Br)ccc1O	51.6*	·	81.0*	6.1	60.7*	-0.1	58.5*	47.0*
COc1ccc(CCn2c(=N)c(C(=O)NCC3CCCO3)cc3c(=O)n4cccc(C)c4nc32)cc1 (stereo not drawn)	52.9*	4.4	33.4	57.8*	4.4	2.4	31.6	·
Cc1cccc(/C=C2/Sc3ccc(C(=O)NCCN4CCCC4)cc3NC2=O)c1	71.7*	6.5	-3.0	5.6	2.2	11.6	12.8	·
Cc1cc(C(=O)NC2CC(C)(C)Cc3c2cnn3-c2cccc(F)c2)nn1C (stereo not drawn)	27.0	-19.6	·	6.3	3.3	10.9	·	·
C/C=C1\COC(C(=O)NCc2ccccc2)(C(F)(F)F)C=C1C=C(C)C (stereo not drawn)	14.3	·	-9.6	13.0	9.8	6.7	·	·
CCN(CC)CCn1c2c(c(SCC(=O)Nc3nc(C)cs3)nc1=O)CCC2	52.0*	-9.3	-10.7	23.5	-1.9	-1.7	14.9	·
COc1ccc(C2c3ccc4ccccc4c3Oc3ncn(CCO)c(=N)c32)cc1OC (stereo not drawn)	57.9*	14.6	4.2	1.3	1.8	25.3	33.1	·
O=C(Nc1ccncc1)Nc1cccc(Cl)c1	15.7	-9.4	3.7	43.3	-2.1	0.8	·	·
CN1CCN(c2ccc(NC(=O)c3ccc(-c4ccccc4F)o3)cc2)CC1	-70.9	·	3.0	·	·	·	·	·
SMILES	Mdm2 MdmX PPI	CSC inhib	Beta apoptosis	T cruzi repl	SKKanGAS inh	Calb FLC	Mdm2 MdmX conf	Full FLuc ctr
CN1CCN(c2ncnc3c2cnn3-c2ccc(Cl)cc2)CC1	51.2*	39.1	0.1	25.1	0.9	-12.4	60.5*	+
Cc1ccc(S(=O)(=O)N2CCOc3ccccc32)c(C)c1NS(C)(=O)=O	-7.4	-8.8	-0.5	17.2	-1.3	1.3	·	·
c1ccc(CNc2ncnc3c2cnn3Cc2ccccc2)cc1	58.4*	47.5	24.4	-39.1	-5.6	5.1	55.3*	70.5*
CC(OC(=O)CN1C(=O)C2C3C=CC(C4CC34)C2C1=O)C(=O)c1ccccc1 (stereo not drawn)	-3.1	-11.8	-1.9	-11.2	-5.2	-3.9	·	·
COCCC(=O)N1CCCC(CCC(=O)NCc2ccc(F)c(F)c2)C1 (stereo not drawn)	-20.1	-2.5	-4.2	4.6	-7.9	-16.5	·	·
O=C(N[C@@H]1c2ccccc2CC[C@@H]1OCc1ccccc1)c1ccc(-c2ccccc2)cc1	34.2	·	·	·	·	·	·	·
COC(=O)c1nn(-c2ccccc2)c(Cl)c1/C=N/OCc1ccc(Cl)cc1Cl	57.7*	2.3	-7.3	23.2	-2.5	-4.6	0.9	·
Cc1cccc(NS(=O)(=O)c2ccc(NC(=O)CN(c3cc([N+](=O)[O-])ccc3C)S(C)(=O)=O)cc2)c1	55.0*	95.6*	110.9*	74.7*	16.3	7.7	49.1*	51.7*
CC(C)(CNC(=O)COc1ccccc1Cc1ccccc1)N1CCOCC1	-4.7	·	-1.2	17.6	-16.9	7.0	·	·
CN(CC(=O)Nc1ccc(Cl)cc1)C(=O)CNC(=O)Cc1cccc2ccccc12	4.8	25.7	-4.6	·	·	·	·	·
COc1ccccc1CNS(=O)(=O)CCNC(=O)c1ccccc1	-1.4	-4.5	-1.8	-0.3	5.7	16.2	·	·
COc1ccc(/C=C2\CCC/C(=C\C=N\N(C)C)C2=O)cc1	94.6*	85.6*	-10.2	-20.8	5.6	32.5	50.6*	29.2
O=C(CN1CC(c2ccccc2)CC1=O)N/N=C/c1cc(Br)ccc1O (stereo not drawn)	62.0*	38.9	39.0	1.7	79.1*	3.9	64.8*	43.1*
O=C(Nc1ccccc1N1CCOCC1)c1cccc(NS(=O)(=O)c2ccc(F)c(F)c2)c1	-0.3	6.2	5.5	29.1	10.9	12.6	·	·
Nc1ncn(C2O[C@H](CO)[C@@H](O)[C@H]2O)c(=O)n1 (stereo partly drawn)	53.6*	53.5	4.6	·	·	·	64.5*	56.8*
c1ccc(C(c2ccccc2)c2ccn[nH]2)cc1	-41.1	2.8	-0.6	19.5	10.4	8.2	·	·
O=c1[nH]c(=O)n(Cc2ccccc2)c2nc(-c3ccco3)cc(C(F)(F)F)c12	53.1*	15.5	10.5	23.9	3.3	4.1	26.6	·
Cc1ccc(C(=O)N/C(=C\c2ccc(-c3cccc([N+](=O)[O-])c3)o2)C(=O)NCCCN2CCOCC2)cc1	50.7*	12.9	9.7	26.5	2.3	6.3	14.3	·
COc1ccc(OC)c(Nc2nc(NCCCN(C)C)nc(N)c2[N+](=O)[O-])c1	42.5	2.9	7.7	10.8	8.8	3.6	·	·
